Source: ChEMBL document CHEMBL4477212 (J Med Chem, 2016)
≈ marks a conversion by molar mass, not a printed value. Blank lines part the entries; values can stand above or below the compound they belong to.

Assays:
CEM-SS [1] = assay: Cytotoxicity against human CEM-SS cells assessed as cell viability at 10 uM after 6 days by MTS assay; type: cell-based; conditions: 144 h
Method in brief: (§1)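 Single-concentration screen (10 μM) in CEM-SS cells infected with pre-titered HIV-1 IIIB, sized so virus control wells lose 70–95% viability. Incubation was 6 days and read-out was by MTS. Percent CPE reduction was calculated against virus control wells (cells plus virus). Percent viability was calculated against cell-only control wells. Plates included compound toxicity and colorimetric controls, and AZT as positive control.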

[2] = test system: Human immunodeficiency virus 1; assay: Antiviral activity against HIV1 3B infected in human CEM-SS cells assessed as reduction of virus-induced cytopathic effect at 10 uM after 6 days by MTS assay; type: functional; parameters: scale not given: the % may be the effect or the level left; method in brief: as §1
[3] = target: Human immunodeficiency virus type 1 integrase (Human immunodeficiency virus 1, UniProt Q7ZJM1); assay: Inhibition of HIV1 recombinant integrase expressed in Escherichia coli using [32P]-labeled oligonucleotide as substrate after 60 mins by strand transfer activity assay
Human immunodeficiency virus type 1 integrase, sequence (Q7ZJM1 whole entry): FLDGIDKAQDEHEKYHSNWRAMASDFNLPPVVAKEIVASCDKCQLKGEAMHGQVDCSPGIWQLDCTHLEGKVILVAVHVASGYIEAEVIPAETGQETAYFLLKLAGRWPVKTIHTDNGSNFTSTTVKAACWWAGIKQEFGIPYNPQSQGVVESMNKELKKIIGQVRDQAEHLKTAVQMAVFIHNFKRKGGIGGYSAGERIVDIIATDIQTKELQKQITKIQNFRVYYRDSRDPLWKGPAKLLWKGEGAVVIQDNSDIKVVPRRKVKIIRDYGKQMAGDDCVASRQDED

[4] = test system: Human immunodeficiency virus 1; assay: Fold resistance, ratio of EC50 for raltegravir-resistant HIV1 4736-2 expressing integrase N155H mutant to EC50 for HIV1 expressing wild-type integrase; type: functional
[5] = test system: Human immunodeficiency virus 1; assay: Antiviral activity against HIV1 infected in human P4R5 cells assessed as reduction of virus replication preincubated with cells for 24 hrs followed by viral infection for 48 hrs by 4-methylumbelliferylgalactoside-based MAGI assay; type: functional, organism-based
[6] = test system: Human immunodeficiency virus 1; assay: Antiviral activity against HIV1 3B infected in human CEM-SS cells assessed as reduction of virus-induced cytopathic effect after 6 days by MTS assay; type: functional, organism-based; conditions: Human immunodeficiency virus 1, 3B, 144 h
[7] = Intrinsic clearance in mouse liver microsomes assessed as glucuronidation during phase 2 measured per mg of protein; type: ADME, Microsome
[8] = Intrinsic clearance in human liver microsomes during phase 1 measured per mg of protein; type: ADME, Microsome
[9] = Half life of the compound in DPBS; type: physicochemical
[10] = Half life in human plasma; type: ADME, cell-free
[11] = Plasma protein binding in human; type: ADME, cell-free
[12] = target: Human immunodeficiency virus type 1 reverse transcriptase (Human immunodeficiency virus 1, UniProt Q72547); assay: Inhibition of RNase H activity of full length HIV1 reverse transcriptase using RNA-DNA duplex HTS-1 substrate
CEM-SS [13] = assay: Cytotoxicity against human CEM-SS cells assessed as cell death after 6 days by MTS assay; type: cell-based; conditions: 144 h
Method in brief: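 Dose-response format in CEM-SS cells exposed to compound alone (toxicity control wells) alongside the HIV-1 IIIB cytoprotection plates. Incubation was 6 days and viability was measured by MTS. CC50 is the concentration giving 50% cell death, determined from the dose-response data.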

[14] = test system: Human immunodeficiency virus 1; assay: Fold resistance, ratio of EC50 for raltegravir-resistant HIV1 1556-1 expressing integrase Y143C mutant to EC50 for HIV1 expressing wild-type integrase; type: functional
[15] = Plasma protein binding in mouse; type: ADME, cell-free
[16] = Half life in mouse plasma; type: ADME, cell-free
[17] = test system: Human immunodeficiency virus 1; assay: Fold resistance, ratio of EC50 for raltegravir-resistant HIV1 8070-1 expressing integrase G140S/Y143H/Q148H mutant to EC50 for HIV1 expressing wild-type integrase; type: functional
[18] = Aqueous solubility of the compound in DPBS; type: physicochemical; conditions: buffer
[19] = Therapeutic index, ratio of CC50 for human CEM-SS cells to EC50 for HIV1 3B infected in human CEM-SS cells; type: toxicity, cell-based; conditions: read-out: Ratio CC50/EC50
[20] = test system: Human immunodeficiency virus 1; assay: Fold resistance, ratio of EC50 for raltegravir-resistant HIV1 8070-2 expressing integrase G140S/Q148H mutant to EC50 for HIV1 expressing wild-type integrase; type: functional
[21] = Intrinsic clearance in human liver microsomes assessed as glucuronidation during phase 2 measured per mg of protein

SMILES: O=C(NCc1ccccc1)c1c(Nc2ccc(-c3ccccc3)cc2)[nH]c(=O)n(O)c1=O
Activity (CEM-SS [1]): 13%
Activity [2]: 0%
IC50 [3]: > 100000 nM

SMILES: Nc1[nH]c(=O)n(O)c(=O)c1C(=O)NCc1ccccc1
Activity (CEM-SS [1]): 100%
Activity [2]: 99%
IC50 [3]: 900 nM

SMILES: CCNc1[nH]c(=O)n(O)c(=O)c1C(=O)NCCCl
Activity (CEM-SS [1]): 100%
Activity [2]: 5.1%
IC50 [3]: > 100000 nM

SMILES: CNc1[nH]c(=O)n(O)c(=O)c1C(=O)NCc1ccc(F)cc1
Activity (CEM-SS [1]): 89%
Activity [2]: 100%
IC50 [3]: 110 nM

SMILES: CNc1[nH]c(=O)n(O)c(=O)c1C(=O)NCc1cccc(F)c1
Activity (CEM-SS [1]): 95%
Activity [2]: 100%
IC50 [3]: 250 nM

SMILES: CCNc1[nH]c(=O)n(O)c(=O)c1C(=O)NCc1cccc(Cl)c1F
Activity (CEM-SS [1]): 100%
Ratio EC50 [4]: 2.4
EC50 [5]: 300 nM
EC50 [6]: 15 nM
CLH [7]: 1065 µL/min/mg
CLH [8]: < 0.1 µL/min/mg
half-life [9]: > 24 h
t1/2 [10]: > 24 h
PPB [11]: 98.4%
IC50 [12]: 29 nM
Activity [2]: 100%
CC50 (CEM-SS [13]): 18000 nM
Ratio EC50 [14]: 0.4
IC50 [3]: 21 nM
PPB [15]: 94%
t1/2 [16]: > 24 h
Ratio EC50 [17]: 6.3
solubility [18]: 11 µM (≈ 3.92 µg/mL)
selectivity ratio [19]: 1200
Ratio EC50 [20]: 13

SMILES: CCNc1c(C(=O)NCc2ccc(F)cc2)c(=O)n(O)c(=O)n1C
Activity (CEM-SS [1]): 10%
Activity [2]: 6.5%
IC50 [3]: > 100000 nM

SMILES: CCNc1[nH]c(=O)n(O)c(=O)c1C(=O)NCc1ccc(F)cc1F
Activity (CEM-SS [1]): 92%
EC50 [5]: 70 nM
EC50 [6]: 32 nM
IC50 [12]: 10 nM
Activity [2]: 100%
CC50 (CEM-SS [13]): 47000 nM
IC50 [3]: 48 to 68 nM
selectivity ratio [19]: 1500

SMILES: CCNc1[nH]c(=O)n(O)c(=O)c1C(=O)NCc1ccccc1
Activity (CEM-SS [1]): 100%
EC50 [5]: 300 nM
EC50 [6]: 61 nM
CLH [7]: 732 µL/min/mg
CLH [8]: < 0.1 µL/min/mg
half-life [9]: > 24 h
t1/2 [10]: > 24 h
PPB [11]: 99.1%
IC50 [12]: 42 nM
Activity [2]: 100%
CC50 (CEM-SS [13]): 23000 nM
IC50 [3]: 33 nM
PPB [15]: 83.9%
t1/2 [16]: > 24 h
CLH [21]: 355 µL/min
solubility [18]: 1091 µM (≈ 332 µg/mL)
selectivity ratio [19]: 380

IC50 [3]: > 100000 nM
SMILES: CCNc1[nH]c(=O)n(O)c(=O)c1C(N)=O

SMILES: CCNc1[nH]c(=O)n(O)c(=O)c1C(=O)NCc1ccc(C)c(F)c1
Activity (CEM-SS [1]): 100%
EC50 [5]: 1300 nM
EC50 [6]: 150 nM
CLH [7]: 1342 µL/min/mg
CLH [8]: < 0.1 µL/min/mg
half-life [9]: > 24 h
t1/2 [10]: > 24 h
PPB [11]: 98.9%
IC50 [12]: 20 nM
Activity [2]: 100%
CC50 (CEM-SS [13]): 20000 nM
IC50 [3]: 51 nM
PPB [15]: 95.9%
t1/2 [16]: > 24 h
CLH [21]: 357 µL/min
solubility [18]: 81 µM (≈ 27.2 µg/mL)
selectivity ratio [19]: 130

SMILES: CCNc1[nH]c(=O)n(O)c(=O)c1C(=O)NCCc1ccccc1
Activity (CEM-SS [1]): 87%
Activity [2]: 99%
IC50 [3]: 100 nM

SMILES: CNc1[nH]c(=O)n(O)c(=O)c1C(=O)NCc1cccc(Cl)c1F
Activity (CEM-SS [1]): 100%
Activity [2]: 100%
IC50 [3]: 110 nM

SMILES: CCNc1[nH]c(=O)n(O)c(=O)c1C(=O)NCc1ccc(F)cc1
Activity (CEM-SS [1]): 99%
EC50 [5]: 90 nM
EC50 [6]: 33 nM
CLH [7]: 1240 µL/min/mg
CLH [8]: < 0.1 µL/min/mg
half-life [9]: > 24 h
t1/2 [10]: > 24 h
PPB [11]: 99.4%
IC50 [12]: 11 nM
Activity [2]: 100%
CC50 (CEM-SS [13]): 19000 nM
IC50 [3]: 49 nM
PPB [15]: 86.5%
t1/2 [16]: > 24 h
solubility [18]: 150 µM (≈ 48.3 µg/mL)
selectivity ratio [19]: 580

SMILES: O=C(NCc1ccccc1)c1c(NC2CC2)[nH]c(=O)n(O)c1=O
Activity (CEM-SS [1]): 91%
Activity [2]: 98%
IC50 [3]: 210 nM

SMILES: CCNc1[nH]c(=O)n(O)c(=O)c1C(=O)NCc1cc(F)ccc1Cl
Activity (CEM-SS [1]): 73%
Activity [2]: 62%
IC50 [3]: 95 nM

SMILES: CCNc1[nH]c(=O)n(O)c(=O)c1C(=O)NCc1ccc(Cl)c(F)c1
Activity (CEM-SS [1]): 100%
EC50 [5]: 800 nM
EC50 [6]: 190 nM
IC50 [12]: 22 nM
Activity [2]: 100%
CC50 (CEM-SS [13]): 19000 nM
IC50 [3]: 120 nM

SMILES: Cc1cn([C@H]2C[C@H](N=[N+]=[N-])[C@@H](CO)O2)c(=O)[nH]c1=O [ZIDOVUDINE]
Ratio EC50 [4]: 0.7
Ratio EC50 [14]: 1.4
Ratio EC50 [17]: 0.9
Ratio EC50 [20]: 0.5

SMILES: CNc1[nH]c(=O)n(O)c(=O)c1C(=O)NCc1ccccc1
Activity (CEM-SS [1]): 98%
EC50 [5]: 3700 nM
EC50 [6]: 830 nM
CLH [7]: 500 µL/min/mg
CLH [8]: 0.8 µL/min/mg
half-life [9]: > 24 h
t1/2 [10]: > 24 h
PPB [11]: 99.2%
IC50 [12]: 61 nM
Activity [2]: 100%
CC50 (CEM-SS [13]): 58000 nM
IC50 [3]: 80 nM
PPB [15]: 70.9%
t1/2 [16]: > 24 h
CLH [21]: 51 µL/min
solubility [18]: 138 µM (≈ 40.1 µg/mL)
selectivity ratio [19]: 70

SMILES: O=C(NCc1ccccc1)c1c(Nc2ccccc2)[nH]c(=O)n(O)c1=O
Activity (CEM-SS [1]): 21%
Activity [2]: 0%
IC50 [3]: > 100000 nM

SMILES: CC(C)(C)Nc1[nH]c(=O)n(O)c(=O)c1C(=O)NCc1ccccc1
Activity (CEM-SS [1]): 17%
Activity [2]: 0%
IC50 [3]: 81 nM

SMILES: O=C(NCc1ccc(F)cc1)c1c2n(c(=O)n(O)c1=O)CCCN2
Activity (CEM-SS [1]): 5.5%
Activity [2]: 0%
IC50 [3]: 430 nM

SMILES: CCNc1[nH]c(=O)n(O)c(=O)c1C(=O)NCc1ccc(F)c(F)c1
Activity (CEM-SS [1]): 100%
EC50 [5]: 300 nM
EC50 [6]: 49 nM
IC50 [12]: 26 nM
Activity [2]: 100%
CC50 (CEM-SS [13]): 21000 nM
IC50 [3]: 77 nM
selectivity ratio [19]: 430

SMILES: CCNc1[nH]c(=O)n(O)c(=O)c1C(=O)NCc1cc(F)ccc1F
Activity (CEM-SS [1]): 87%
Activity [2]: 92%
IC50 [3]: 68 nM

SMILES: CCCNc1[nH]c(=O)n(O)c(=O)c1C(=O)NCc1cccc(Cl)c1F
Activity (CEM-SS [1]): 48%
Activity [2]: 33%
IC50 [3]: 58 nM

SMILES: CCNc1[nH]c(=O)n(O)c(=O)c1C(=O)Oc1ccccc1
Activity (CEM-SS [1]): 100%
Activity [2]: 50%
IC50 [3]: > 100000 nM

SMILES: CCNc1[nH]c(=O)n(O)c(=O)c1C(=O)NCc1cccc(F)c1
Activity (CEM-SS [1]): 90%
Activity [2]: 100%
IC50 [3]: 68 nM

SMILES: CC(C)Nc1[nH]c(=O)n(O)c(=O)c1C(=O)NCc1ccccc1
Activity (CEM-SS [1]): 90%
Activity [2]: 98%
IC50 [3]: 150 nM

SMILES: CCNc1[nH]c(=O)n(O)c(=O)c1C(=O)NCc1cc(F)cc(F)c1
Activity (CEM-SS [1]): 100%
Activity [2]: 100%
IC50 [3]: 230 nM

SMILES: CCCNc1[nH]c(=O)n(O)c(=O)c1C(=O)NCc1ccccc1
Activity (CEM-SS [1]): 97%
Activity [2]: 100%
IC50 [3]: 66 nM

SMILES: CCNc1[nH]c(=O)n(O)c(=O)c1C(=O)Nc1ccccc1
Activity (CEM-SS [1]): 27%
Activity [2]: 11%
IC50 [3]: 35000 nM
